# An excerpt weighted towards active compounds, which were near 4.8% of everything screened.
# NALP3 yeast inh – inhibitors of NALP3 inflammasome in yeast; Yeast reconstituted NLRP3/ASC/caspase-1, beta-gal luminescence, 24 h; inhibition, % at 10 µM; hit rate 0.39% among 330,000;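 active = inhibition of 50% or more; inactive = inhibition below 50%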;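 note: plate controls were induced DMSO wells for no effect and uninduced yeast grown without galactose for full effect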
# UCH37 DUB inh – blocks the human deubiquitinase UCH37 | hit rate 0.33% among 330,000 | inhibition, % (concentration not given with the values) | purified proteasome/UCH37, Ub-AMC cleavage fluorescence | Q9Y5K5;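 active = mean inhibition over replicate wells above about 20%, limit read from the data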;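 note: 0% = compound-free wells with enzyme and 100% = wells lacking proteasome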
#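 system = Proteasome-associated human UCH37 deubiquitinase | amount = 0.15 nM proteasome as dispensed | medium = pH 7.4 Tris-HCl (50 mM) with ovalbumin, ATP-MgCl2, DTT | incubation = 30 min preincubation with enzyme, 25 min cleavage at room temperature | detection = AMC fluorescence 355/460 nm | read-out basis = percent inhibition | controls = no-proteasome and no-compound wells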
# Calb FLC – C. albicans growth modulation with fluconazole. C. albicans CaCi-2 + fluconazole, Alamar Blue growth, 48 h. growth inhibition, % (no concentration beside the values). hit rate 0.57% among 300,000. AID 1979;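 active = growth inhibition above about 58% in most replicates, limit read from the data, passing the limit was not always enough; inconclusive = exactly half the replicates above a set limit; inactive = most replicates below a set limit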;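 note: all wells also contain fluconazole at 8 µg/ml as a sub-toxic cotreatment; 0% = median of DMSO wells and 100% = median of geldanamycin control wells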
# ATG4B inh – ATG4B (human) cysteine protease inhibition; hit rate 0.51% among 340,000; ATG4B cleavage of LC3-PLA2, NBD-HPC fluorescence, 1 h; inhibition, % at 8.33 µM; Q9Y4P1; in the data active = inhibition above about 40%
# Target sequence (Q9Y4P1 whole entry, looked up): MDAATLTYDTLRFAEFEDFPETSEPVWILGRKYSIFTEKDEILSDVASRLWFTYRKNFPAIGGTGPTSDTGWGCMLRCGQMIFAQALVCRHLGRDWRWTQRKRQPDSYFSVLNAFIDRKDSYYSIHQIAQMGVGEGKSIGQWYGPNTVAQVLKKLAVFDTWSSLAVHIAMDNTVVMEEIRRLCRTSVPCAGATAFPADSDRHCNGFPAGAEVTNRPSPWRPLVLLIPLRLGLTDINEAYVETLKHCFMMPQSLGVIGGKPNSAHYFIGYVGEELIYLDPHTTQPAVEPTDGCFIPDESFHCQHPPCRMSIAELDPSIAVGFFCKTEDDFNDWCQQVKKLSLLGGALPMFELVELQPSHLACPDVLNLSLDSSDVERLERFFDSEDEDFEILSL
# NALP1 yeast inh – NALP1 inhibition | S. cerevisiae NALP1/ASC/caspase-1 growth, X-gal OD620, 72 h | inhibition, % at 10 µM | hit rate 0.61% among 280,000 | AID 2071; in the data active = inhibition mostly above about 24%, no sharp cut-off; inactive = mostly below about 32%
# ALR inh – human ALR oxidase inhibition via reduced H2O2; P55789; purified ALR, DTT oxidation, H2O2 HRP-luminol luminescence; inhibition, % (concentration not given with the values); hit rate 3.8% among 290,000; AID 485317;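 active = mean replicate inhibition above about 79%, with every replicate also reaching it, limit read from the data; inconclusive = only one of the two criteria met; inactive = mean below limit and not every replicate reaching it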
# Target sequence (P55789 whole entry, looked up): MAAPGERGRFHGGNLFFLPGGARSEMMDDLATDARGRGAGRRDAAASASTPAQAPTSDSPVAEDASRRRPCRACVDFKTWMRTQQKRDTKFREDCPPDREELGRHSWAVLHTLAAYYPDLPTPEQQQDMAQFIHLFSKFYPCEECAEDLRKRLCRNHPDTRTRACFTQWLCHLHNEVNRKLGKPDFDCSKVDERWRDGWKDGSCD
# NALP3 confirm – NALP3 inhibition confirmation in yeast | shares compounds with NALP3 yeast inh | yeast expressing human NALP3, luminescence | inhibition, % at 10 µM | hit rate 81% among 1,300 | AID 435006; in the data active = inhibition above about 48%
# Casp1 ASC ctr – counter-screen for NALP3 inhibitors: yeast caspase-1-ASC; shares compounds with NALP3 yeast inh; yeast expressing Caspase-1-ASC, luminescence counter screen; inhibition, % at 10 µM; hit rate 66% among 1,000
# NALP3 retest – retest-confirmed inhibitor of NALP3 in yeast; shares compounds with NALP3 yeast inh; yeast expressing human NALP3, luminescence read-out; inhibition, % at 10 µM; hit rate 53% among 1,000
# An asterisk follows results filed as active; i = inactive; ? = inconclusive; · = no result shown. Cut-off read from the data, not from the text of the source, unless noted: active = inhibition above about 50%; inactive = the rest.
SMILES,NALP3 yeast inh,UCH37 DUB inh,Calb FLC,ATG4B inh,NALP1 yeast inh,ALR inh,NALP3 confirm,Casp1 ASC ctr,NALP3 retest
N#Cc1ccc(-c2nc3cc(Cl)ccc3c(=O)n2O)cc1,63*,2,101*,-5,42*,3,72*,51*,64*
CCOC(=O)CSc1nc(N2CCOCC2)c2c(c1C#N)CC(C)(C)OC2,30,-46,0,0,-12,0,·,·,·
CSc1oc(-c2ccccc2)nc1S(=O)(=O)c1ccc(C)cc1,53*,5,?,1,-32,-12,68*,56*,48
Clc1ccccc1OCCn1cnc2ccccc21,76*,2,-2,-3,30*,·,84*,79*,63*
NNC(=O)c1ccc2nc(-c3ccc(Br)cc3)cn2c1,53*,·,-46,-14,39*,25,70*,·,·
Cc1c(C=NNC(=O)C2(C)CC2(Cl)Cl)cnn1C (configuration not stated),·,2,·,·,·,·,·,·,·
Cc1ccc(Cl)cc1NC(=O)c1cnn2c1NC(c1ccco1)CC2C(F)(F)F (configuration not stated),58*,1,-10,-9,-2,-4,66*,72*,57*
O=c1c2cc(Cl)ccc2nc(-c2ccc([N+](=O)[O-])cc2)n1O,65*,3,4,1,-10,-7,68*,38,58*
COc1cc(C(C)=NNC(=O)c2nnn(-c3nonc3N)c2-c2cccs2)ccc1O,·,-46,·,·,·,·,·,·,·
CCC(=Nc1ccccc1O)C1=C(O)CC(c2ccccc2)CC1=O (configuration not stated),62*,4,3,1,32,56,74*,55*,56*
COc1ccc(-n2cnc3cc(NC(=O)c4ccco4)ccc32)cc1,58*,5,28,12,-7,2,80*,62*,70*
CCn1c(C)csc1=NC(=O)c1ccccc1,53*,-1,-16,-5,-4,70,61*,48,44
ON=C(c1ccc(Cl)cc1)c1ncc(C(F)(F)F)cc1Cl,·,4,·,·,·,·,·,·,·
CCCOc1ccc(C(=O)NNC(=S)NC(=O)c2cccs2)cc1,56*,·,93*,2,15,97*,77*,36,55*
COc1ccc(-c2cc(=O)c3ccccc3s2)cc1,66*,-6,10,-2,5,-6,66*,54*,66*
Cc1ccc(S(=O)(=O)c2ncccc2[N+](=O)[O-])cc1,58*,·,108*,13,36*,6,69*,68*,58*
O=C(CCC(=O)Nc1ccc(Br)cc1)NN=Cc1ccccc1F,·,2,·,·,·,·,·,·,·
O=C(Nc1cccc(F)c1)c1ccccc1,60*,6,-22,-10,2,·,84*,68*,68*
CCOC(=O)N1CCN(C(=O)c2cc(COc3ccc(OC)cc3Cl)on2)CC1,25,1,9,-1,16,2,·,·,·
Cc1cc(C(=O)O)ccc1N/C=C1\CCCC(C)C1=O (configuration not stated),20,2,-9,-4,-2,44,·,·,·
COc1ccc(NC(=O)Nc2ccc(OC)cc2)cc1,16,·,3,-4,-4,-7,·,·,·
CCCC12CN3CCN(CC(C3)C1=NNC(=O)c1ccc(C(C)(C)C)cc1)C2,·,5,·,·,·,·,·,·,·
CC(=O)N1N=C(c2ccc(Cl)cc2)OC1(C)C,71*,-7,-10,-15,42,-11,51*,52*,34
COc1ccccc1C(=O)Nc1nc2ccccc2[nH]1,60*,·,2,9,12,-1,78*,79*,31
COC(=O)C(=Cc1ccccc1[N+](=O)[O-])C(=O)OC,51*,5,32,1,14,12,63*,41,44
SMILES,NALP3 yeast inh,UCH37 DUB inh,Calb FLC,ATG4B inh,NALP1 yeast inh,ALR inh,NALP3 confirm,Casp1 ASC ctr,NALP3 retest
CCOc1cc(C=NNC(=O)c2ccc(N(C)S(=O)(=O)c3ccccc3)cc2)ccc1OC,·,-12,·,·,·,·,·,·,·
O=c1c2sc(-c3ccccc3)cc2nc2n1CCC2,55*,3,-2,-3,-91,-2,49,45,30
COc1ccc(CNC(=O)C2COc3ccccc3O2)c(OC)c1 (configuration not stated),53*,1,-4,0,-13,-15,65*,46,39
Cn1cccc1CC(=O)NN=Cc1cccc2ccccc12,·,1,·,·,·,·,·,·,·
O=C(Nc1cccnc1)c1cc(-c2ccccc2)on1,50*,0,-30,-7,-102,-23,40,·,·
O=C(Oc1cc(=O)oc2c1c(=O)n1c3c(cccc23)CC1)c1ccc(F)cc1,58*,·,-1,4,2,-28,74*,·,·
CCOc1cc(C2Nc3ccccc3C(=O)N2c2ccccc2)c(Br)cc1OCC(=O)O (configuration not stated),-100,-414,5,1,-15,-2,-31,·,·
CCSc1oc(-c2ccccc2)nc1S(=O)(=O)c1ccccc1,22,3,-11,-2,9,-3,·,·,·
O=C1CC(c2ccccc2)Oc2cc(O)cc(O)c21 (configuration not stated),7,3,0,-17,-15,1,·,·,·
CCCCOc1ccc(CSCCN)cc1Cl,67*,2,-35,-4,7,·,76*,·,·
CC(C)(C#N)NC(=O)c1ccco1,9,1,-2,2,13,5,·,·,·
O=C(CSc1ncnc2ccccc12)NCc1ccc2c(c1)OCO2,9,6,-7,-4,-6,25,·,·,·
COc1cccc(C(=O)Nc2ccccc2)c1,51*,1,-11,-6,4,55,80*,48,39
COC(=O)c1ccccc1-c1ccc(C=NNC(=O)c2cc3ccccc3o2)o1,·,-83,·,·,·,·,·,·,·
O=C(Nc1ccc(Nc2ccccc2)cc1)c1cccc(F)c1,57*,6,15,-2,16,7,72*,51*,57*
Cc1cc(N(C)C)ccc1N=Nc1ccc(N)cc1,51*,6,-7,-1,·,45,45,46,40
COc1cc(C(=O)NCC(c2cccnc2)N2CCN(C)CC2)cc(OC)c1OC (configuration not stated),6,2,-17,-20,1,-17,·,·,·
C=CCSc1nsc(NC(=O)Nc2ccc(F)cc2)n1,56*,·,2,11,52,-1,78*,79*,82*
COC(=O)C/C=C/[C@@H](C)[C@@H](C=NO[C@@H](C)c1cn([C@H](CO)Cc2ccccc2)nn1)NS(=O)(=O)c1ccc(C)cc1,·,3,·,·,·,·,·,·,·
Cc1nn(-c2ccccc2)c(C)c1C=NN1CCN(c2ccc(Cl)cc2)CC1,·,3,·,·,·,·,·,·,·
CC(C)c1c(C(=O)NN=CC2CC=CCC2)nnn1-c1nonc1N (configuration not stated),·,0,·,·,·,·,·,·,·
O=C(N[C@@H](Cc1ccccc1)C(=O)N[C@@H](Cc1ccccc1)C(=O)O)OCc1ccccc1,12,3,-7,-13,·,·,·,·,·
CCCCCC(=O)N1CCN(CCN=CC2=C(O)CC(c3cccs3)CC2=O)CC1 (configuration not stated),51*,-1,11,-1,-6,-6,65*,55*,44
CC(=NNC(=O)CC#N)C1COc2ccccc2O1 (configuration not stated),·,0,·,·,·,·,·,·,·
CC(C)(C)OC(=O)N1CCC[C@H]1C(=O)NN=Cc1ccc2ncccc2c1,·,2,·,·,·,·,·,·,·

# Source: PubChem (several laboratories)
